OX1R antag-1 = antagonists of human orexin 1 receptor (OX1R); Orexin/Hypocretin receptor type 1 (Homo sapiens), O43613; inhibition, % at 6.6 µM; 1.8% of 330,000 active; OX1R-expressing cells, FRET antagonist read-out; in the data active = inhibition mostly above about 38%, no sharp cut-off; inactive = mostly below about 40%;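 note: 0% = agonist challenge alone and 100% = reference antagonist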
Target sequence (O43613 whole entry, looked up): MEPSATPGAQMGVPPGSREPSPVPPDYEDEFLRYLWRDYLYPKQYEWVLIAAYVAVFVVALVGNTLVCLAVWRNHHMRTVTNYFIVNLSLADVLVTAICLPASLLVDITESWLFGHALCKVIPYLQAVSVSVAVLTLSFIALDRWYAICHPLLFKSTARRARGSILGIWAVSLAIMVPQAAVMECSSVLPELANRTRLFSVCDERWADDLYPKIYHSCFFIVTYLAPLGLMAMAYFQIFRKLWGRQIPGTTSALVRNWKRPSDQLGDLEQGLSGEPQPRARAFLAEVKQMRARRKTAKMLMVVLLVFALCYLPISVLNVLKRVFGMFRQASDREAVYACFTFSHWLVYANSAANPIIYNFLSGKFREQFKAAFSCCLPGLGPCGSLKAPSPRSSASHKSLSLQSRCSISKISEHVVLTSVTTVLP
TAAR1 antagonist = human TAAR1 antagonists, primary screen, Fluo-8 calcium fluorescence, CHO RD-HGA16 cells | 1.5% of 360,000 active | antagonist | inhibition, % at 3 µM | AID 624466, 2012 | Trace amine-associated receptor 1 (Homo sapiens), Q96RJ0;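 active = inhibition above a per-plate cutoff, the mean inhibition of test compounds on that plate plus 3 SD, cut at about 49% in these data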;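 note: 0% = DMSO plus EC80 beta-PEA response and 100% = DMSO alone without agonist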
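Material: CHO RD-HGA16 cells bearing hTAAR1; compound dosing: one-point dosing, 3 µM nominal final; schedule: dye loading 75 min at 37 °C, then 30 min room temperature; measured by: calcium fluorescence with Fluo-8; control set: vehicle and agonist controls; replication: n of 1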
OX1R antag-2 = OX1R (HCRTR1) antagonists, primary screen, fluorescence, CHO/OX1R cells, Fluo-8 calcium, orexin A | Orexin/Hypocretin receptor type 1 (Homo sapiens), O43613 | Fluo-8 calcium fluorescence | inhibition, % at 5 µM | 0.43% of 330,000 active;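 active = inhibition above its plate's threshold, mean inhibition of all tested compounds on the plate plus 3 SD, cut at about 37% in these data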;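 note: 0% = orexin A challenge wells and 100% = SB-334867-A antagonist wells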
CHO parental Ca = ATP-evoked calcium signal inhibitors, parental CHO, primary screen, counter-screen for OX1R antagonist project, cell-based, fluorescence, Fluo-8 calcium dye; parental CHO-K1, ATP-induced calcium, Fluo-8 fluorescence; inhibition, % at 5.6 µM; 0.63% of 330,000 active; AID 463079, 2010;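 active = inhibition above that plate's mean sample inhibition plus 3 SD, cut at about 26% in these data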;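 note: 0% = ATP-challenged DMSO wells and 100% = DMSO wells without ATP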
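Measured by: calcium-sensitive Fluo-8 fluorescence / Test system: CHO parental line / Controls: ATP-challenged DMSO wells low, unchallenged DMSO wells high / Measure: % inhibition / Compound: single nominal dose of 5.6 µM per compound / Replicates: single well per compound, no replicates / Reagent: ATP as calcium-mobilizing challenge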
TAAR1 agonist = human TAAR1 agonists, primary screen, Fluo-8 calcium fluorescence, CHO RD-HGA16 cells; Trace amine-associated receptor 1 (Homo sapiens), Q96RJ0; vehicle wells 0%, saturating PEA agonist 100%; activation, % at 3 µM; 0.99% of 360,000 active;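 active = activation above the mean activation of all test compounds in the run plus 3 SD, cut at about 38% in these data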
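Benchmarks: low control DMSO, high control PEA (EC100); System: CHO RD-HGA16 cells carrying human TAAR1 plus Gα16; Detection: Fluo-8 fluorescence, 5 s baseline then 140 s kinetic read; Schedule: 17-24 h plating, Fluo-8 75 min 37 °C, 30 min RT; Read-out basis: % activation from peak over basal fluorescence ratio, DMSO-to-PEA scaled.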
TAAR1 nonsel count = nonselective antagonists in TAAR1 counter-screen cells, counter-screen for hTAAR1 antagonist project, cell-based, fluorescence, calcium | shares compounds with TAAR1 antagonist | counterscreen cell line, antagonist mode | inhibition, % at 3 µM | 77% of 2,400 active; in the data active = inhibition above about 22%;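 note: CHO-Ga16 host cells stimulated with ATP at an EC80 level; 0% = agonist EC80 plus vehicle and 100% = vehicle without agonist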
TAAR1 antag conf = human TAAR1 antagonists, retest of hits, confirmation, cell-based, fluorescence | shares compounds with TAAR1 antagonist | TAAR1-expressing cells, fluorescence antagonist read-out | inhibition, % at 3 µM | 40% of 2,400 active | AID 651785, 2012; in the data active = inhibition above about 49%;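 note: CHO-Ga16 host cells challenged with agonist PEA near its EC80; 0% = agonist at EC80 plus vehicle and 100% = vehicle with no agonist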
Ga16 nonsel ag = calcium activation in Ga16-expressing cells, counter-screen for TAAR1 antagonist project, cell-based, fluorescence | shares compounds with TAAR1 antagonist | agonist counterscreen | activation, % at 3 µM | 18% of 2,400 active | AID 651953, 2012; in the data active = activation above about 12%;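 note: 0% = vehicle wells and 100% = saturating stimulus response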
TAAR1 ag counter = TAAR1 activation by candidate antagonists – cell-based, fluorescence, counter-screen for TAAR1 antagonist project; activation, % at 3 µM; AID 651955, 2012; hTAAR1 cell line, agonist mode; 2% of 2,400 active; shares compounds with TAAR1 antagonist; in the data active = activation above about 37%;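 note: CHO cells stably expressing TAAR1 with calcium dye readout; 0% = DMSO vehicle and 100% = full agonist response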
* = called active by the depositor; / = not tested or not shown. Only some compounds are listed: those with a hit (about 4% of all), similar ones and a draw of the others.

SMILES	OX1R antag-1	TAAR1 antagonist	OX1R antag-2	CHO parental Ca	TAAR1 agonist	TAAR1 nonsel count	TAAR1 antag conf	Ga16 nonsel ag	TAAR1 ag counter
Cc1onc(-c2ccccc2)c1C(=O)NC1CCC(C)CC1 (stereo not given)	1	-20	-19	-21	1	/	/	/	/
COC(=O)C1=C(C)N(C)C(=NCC2CC2)NC1c1ccccc1C(F)(F)F (stereo not given)	/	-25	/	/	1	/	/	/	/
CN(CC(=O)Nc1cccc(F)c1)C(=O)c1cn(-c2ccccc2)nc1-c1cccs1	21	65*	-3	-8	8	32*	40	7	6
O=C(Nc1cccc(-c2cnc3ccccc3n2)c1)c1ccco1	56	54*	-26	-23	9	17	34	7	3
O=C(NC(c1ccc(-c2ccccc2)cc1)c1cnccn1)C1CCN(CCOc2ccc(F)cc2)CC1 (stereo not given)	/	71*	/	/	34	39*	53*	16*	25
Cc1ccc(S(=O)(=O)N2[C@@H](c3ccc(Cl)cc3)C(C(=O)O)=CC[C@H]2c2cccc(Cl)c2)cc1	10	-9	-21	9	1	/	/	/	/
C=CCC[C@@H](Cc1ccc(F)cc1)C(=O)OC[C@H]1CCCN1C(=O)[C@@H](CC=C)CC(=O)N[C@H](CO)Cc1ccccc1	10	67*	18	-16	18	29*	53*	7	7
COc1ccc(CCNC(=O)CNC(=O)c2nn(-c3ccc(OC)c(OC)c3)c(=O)c3ccccc23)cc1OC	32	53*	-29	-17	17	33*	51*	12*	9
Cc1ccccc1C(=O)N1CCN(c2ccc(NC(=O)c3ccco3)cc2Cl)CC1	11	52*	-12	-11	20	23*	37	9	7
CC1CCN(C(=O)c2ccc(NS(=O)(=O)c3ccccc3)cc2)CC1	33	11	-4	5	7	/	/	/	/
Cc1ccc(NC(=O)C2CCCN(S(=O)(=O)c3cccc4cccnc34)C2)cc1 (stereo not given)	23	-16	-39	-30	5	/	/	/	/
CCS(=O)(=O)N1N=C(c2cccs2)CC1c1cc2cc(C)ccc2nc1Cl (stereo not given)	18	50*	-9	-14	5	11	19	10	9
O=C(NCCCN1C(=O)c2ccccc2C1=O)OCc1ccccc1	/	-1	/	/	3	/	/	/	/
Cc1ccc(S(=O)(=O)N2CCCCC2)cc1NC(=O)CSc1ncccn1	1	14	-23	-14	2	/	/	/	/
CCCCCCSc1cccc(-c2nc3ccc(C)cn3c2NCc2ccccc2)c1	42	52*	-31	-24	5	18	18	1	3
Cc1[nH]c2ccccc2c1C(=O)COC(=O)Cn1c(C(F)(F)F)nc2ccccc21	22	64*	-7	-12	15	37*	54*	13*	24
CNC(=O)c1ccsc1NC(=O)c1ccc(Cl)s1	32	13	-10	-9	1	/	/	/	/
O=C(COC(=O)Cc1c[nH]c2ccccc12)Nc1ccccc1	-1	9	0	-1	3	/	/	/	/
O=C(C[C@@H]1C/C=C/CC[C@@H](Cc2ccc(F)cc2)C(=O)O[C@@H](c2ccccc2)CNC1=O)NCCO	8	66*	-29	24	16	26*	49*	6	6
COc1cccc2c1C(=O)c1c(O)c3c(c(O)c1C2=O)CC(O)(C(C)=O)CC3OC1CC(O)C(O)C(C)O1 (stereo not given)	/	10	/	/	16	/	/	/	/
O=C(NCc1ccco1)Nc1ccc(Br)cc1	27	-23	0	9	10	/	/	/	/
O=C(Nc1ccccc1)c1cccc(S(=O)(=O)Oc2ccc([N+](=O)[O-])cc2)c1	24	24	-5	1	7	/	/	/	/
O=C(Nc1ccccc1C(=O)NCc1ccco1)c1ccco1	21	9	-6	-14	7	/	/	/	/
COC(=O)C1C2OC(C(Br)C2Br)C1C(=O)OC (stereo not given)	/	-22	/	/	1	/	/	/	/
CC(OC(=O)C1CCN(S(=O)(=O)c2ccc3c(c2)OCCO3)CC1)C(=O)NC1(C#N)CCCCC1 (stereo not given)	/	-14	/	/	1	/	/	/	/
SMILES	OX1R antag-1	TAAR1 antagonist	OX1R antag-2	CHO parental Ca	TAAR1 agonist	TAAR1 nonsel count	TAAR1 antag conf	Ga16 nonsel ag	TAAR1 ag counter
COc1ccc(Cl)cc1NC(=O)CN(C)C(=O)c1cn(-c2ccccc2)nc1-c1cccnc1	35	58*	-14	-22	13	33*	47	7	5
O=c1c2ccccc2sc2ccc(NCCCN3CCOCC3)cc12	16	4	-9	9	10	/	/	/	/
NNC(=O)C1CCCN1S(=O)(=O)c1ccc(Cl)cc1 (stereo not given)	17	11	-22	-29	5	/	/	/	/
COc1ccc(CCN(C)C(=O)c2cc(-c3ccccc3)nc3ccccc23)cc1OC	/	13	/	/	3	/	/	/	/
CS(=O)(=O)N1CCN(c2ccc(NC(=O)COc3ccccc3[N+](=O)[O-])cc2)CC1	20	63*	-29	-11	20	28*	42	12*	11
CCOc1cc(/C=C/C(=O)NCCc2ccc(S(N)(=O)=O)cc2)ccc1OCC(C)C	11	76*	2	-6	6	25*	39	5	1
O=C1CC(c2ccc(OCCCCCOc3ccc(C4CC(=O)NC4=O)cc3)cc2)C(=O)N1 (stereo not given)	-3	64*	-25	-17	20	40*	53*	14*	19
C=CCn1c(-c2cccc([N+](=O)[O-])c2)n[nH]c1=S	46	1	-3	-2	0	/	/	/	/
Cc1ccc(NC(=O)CN(Cc2ccco2)Cc2ccccc2O)cc1C	31	52*	-22	-15	3	24*	45	5	7
CCN(CC(=O)Nc1c(F)cccc1F)C(=O)CNC(=O)c1ccco1	17	-10	1	-7	2	/	/	/	/
O=C(Nc1ccccc1C(=O)Nc1ccccc1C(=O)NCc1ccco1)c1ccco1	34	69*	31	4	9	25*	49*	10	8

Assay outcomes (PubChem BioAssay)
